Reference: the RNAGym collection of RNA variant scans (doi:10.1126/science.aae0568)
This sample holds only a part of the variants without activity.

B1: tRNA (parent)
chain: GUUCCGUUGGCGUAAUGGUAACGCGUCUCCCUCCUAAGGAGAAGACUGCGGGUUCGAGUCCCGUACGGAACG

Variants of: B1
Assay: yeast fitness relative to wild type (ratio to wild type); higher = fitter; tRNA-Arg(CCU), competitive growth, 37 C, YPD
Method in brief: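 Gene amplicons from the start population and from each of six end populations were read by 100-nucleotide paired-end sequencing. Those end populations came from pooled Saccharomyces cerevisiae strains carrying tRNA-Arg(CCU) gene variants at the native locus, competed in YPD at 37°C for 24 hours. Fitness relative to wild type was worked out from changes in genotype frequencies. Genotypes needed ≥ 100 starting reads, and estimates < 0.5 were set to 0.5.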

Compared with GUUCCGUUGGCGUGAUGGUAACGCGUCUCACUCCUAAGGAGAAGACUGCGGGUUCGAGUCCCGUACGGAACG, GUUCCGUUGGCGUGAUGGUAACGCGUCUCGCUCCUAAGGAGAAGACUGCGGGUUCGAGUCCCGUACGGAACG is lower in yeast fitness: 0.861 for the first, 0.591 for the second.

GUUCCGUUGGCGUGAUGGUAACGCGUCUCCGUCCUAAGGAGAUGAGUGCGGGUUCGAGUCCCGUACGGAUCG and GUUCCGUUGGCGUGAUGGUAACGCGUCUCCUUCCUAAGGAGGAGACUGCGGGUUCGAGUCCUGUACGGCACG cannot be ordered by yeast fitness: at most 0.5 for the first, at most 0.5 for the second.

First: GUUCCGUUGGCGUGAUGGUAACGCGUCUACCUCCUAAGGAGAAGACUGCGGGUUCGAGUCCUGUACGGAACG
Second: GUUCCGUUGGCGUGAUGGUAACGCGUGUCUGUCCUAAGGAGAAGACUGCGGGUUCGAGUCCCGUACGGAACG
The yeast fitness of the first is lower: at most 0.5 for the first, 0.76 for the second.

GUUCCGUUGGCGUGAUGGUAACGCGUCUCACUCAUAAGGAGACGACUGCGGGUUCGAGUCCCGUACGGAACG and GUUCCGUUGGCGUGAUGGUAACGCGUCUCCCUCGUAAGGAGAAGACUGCGGGUUCGAGUGCCGUACGGACCG cannot be ordered by yeast fitness: at most 0.5 for the first, at most 0.5 for the second.

GUUCCGUUGGCGUGAUGCUAUCGCGUCUGCCUCCUAAGGAGAAGACUGCGGGUUCGAGUCCCGUACAGAACG and GUUCCGUUGGCGUGAUGGUAACGCGUCUCCUUCCUAAGGAGAAGACUGCGGGUUCGAGUCCCGUACGCAACG cannot be ordered by yeast fitness: at most 0.5 for the first, at most 0.5 for the second.

GUUCCGUUGGCGUGAUGGUAACGCGUCUCCCUCGUAAGGAGAAGACUGCGGGUUCGAGUCCCCUACCGAACG and GUUCCGUUGGCGUGAUGAUAACGCGACUCCCUCCUAAGGAGAAGACUGCAGGUUCGAGUCCCGUACGGAACG cannot be ordered by yeast fitness: at most 0.5 for the first, at most 0.5 for the second.

Going from GUUCCGUUGGCGUGAUGGUAACGCGUCUGCCUUCUAAGGAGAAGACUGCGGGUUCGAGUCCCGUACGGAACG to GUUCCGUUGGCGUGAUGGUAACGCGUCUCCCUCGUAAGGAGACGACUGCGGGUUCGAGUCCUGUACGGAACG, the yeast fitness falls from 0.55 to at most 0.5.

Compared with GUUCCGUUGGCGUGAUGGUAACGCGUCUCCCUCCUAAGGAGAAGACUGCGGGUUGGAGUCCCGUACGGAACG, GUUCCGUUGGCGUGAUGGUAACGCGUCUGCCUCCUAAGGAGAAGACUGCGGGUUCGAGUCCCGUACGGAACG is lower in yeast fitness: 0.583 for the first, 0.564 for the second.

Compared with GUUCCGUUGGCGUGAUGGUAACGCGUCUCCCUCCUAAGGAGAAGACUGCGGGUUCGAGUCUCGUACGGAACG, GUUCCGUUGGCGUGAUGGUAACGCGUCUCCAUCCUAAGGAGAACACUGCGGGUUCGAGUGCCGUACGGAACG is lower in yeast fitness: 0.934 for the first, at most 0.5 for the second.

Going from GUUCCGUUGGCGUGAUGGUAACGCGUCUCGCUCCUAAGGAGAAGGCUGCGGGUUCGAGUCCCGUACGGAACG to GUUCCGUUGGCGUGAUGGUAACGCGUCUCACUCAUAAGGAGACGACUGCGGGUUCGAGUCCCGUCCGGACCG, the yeast fitness falls from 0.585 to at most 0.5.

GUUCCGUUGGCGUGAUGGUAACGCGUCUACAUCCUAAGGCGAAAACUGCGGGUUCGAGACCCGUACGGAACG and GUUCCGUUGGCGUGAUGGUAACGCGUCUCACUCAUAAGGAGACGACUGCGGGUUCGAGUCCUGUACGGAACG cannot be ordered by yeast fitness: at most 0.5 for the first, at most 0.5 for the second.

Compared with GUUCCGUUGGCGUGAUGGUAACGCGUCUCCAUCCUAAGGAGAGGACUGCGGGUUCGAGUCCCGUACGGAACG, GUUCCGUUGGCGUGAUGGUAACGCGUCUCCCUCCUAAGGAGAAGACUGCGGGUUCGAGUCCCGUAAGGAACG is lower in yeast fitness: 0.679 for the first, 0.656 for the second.

First: GUUCCGUUGGCGUGAUGGUAACGCGUCUCCCUCCUAAGGAGAAGACUGCGGGUUCGAGUCCCGUAUGGAACG
Second: GUUCCGUUGGCGUGAUGGUAACGCGUGUCCCUCCUAAGGAGAAGACUGCGGGUUCGAGUCCCGUUCGUAACG
The yeast fitness of the first is higher: 0.891 for the first, at most 0.5 for the second.

GUUCCGUUGGCGUGAUGGUAACGCGUCUCCCUCUUAAGGAGAAGACUGCGGAUUCGAGUCCCGUAUGGAUCG and GUUCCGUUGGCGUGAUCGUAACGCGUCUCCCUCCUAAGAAGAAGACUGCGGGUUCGAGUCCCGUACGGCACG cannot be ordered by yeast fitness: at most 0.5 for the first, at most 0.5 for the second.

GUUCCGUUGGCGUGAUGGUAACGCGUCUACCUCCUAGGGAGAAGACUGCGGGUUCGAGUCCCGUACGGAACG and GUUCCGUUGGCGUGAUGAUAACGCGACUCCCCCCUAAGGAGAAGACUGCGGGUUCGAGUCCCGUACGGAACG cannot be ordered by yeast fitness: at most 0.5 for the first, at most 0.5 for the second.

GUUCCGUUGGCGUGAUCGUAACGCGUCUCCCUCCUCAGGAGAAGACUAGGAGUUCGAGUCCCGUACGGACCG and GUUCCGUUGGCGUGAUGGUAACGCGUCUGCCUCCUAGGGAGAAGAUUGCGGGUUCGAGUCCCGUAGGGAACG cannot be ordered by yeast fitness: at most 0.5 for the first, at most 0.5 for the second.

GUUCCGUUGGCGUGAUGGUAACGCGUCUCCGUCCUAUGGAGAAGACUGCGGGUUCGCGUCCCGUACGGUACG and GUUCCGUUGGCGUGAUGGUAACGCGUCUCUCUCCUAAGGAGAAGAAUGCAGGUUCGAGUCCCGUACGGAACG cannot be ordered by yeast fitness: at most 0.5 for the first, at most 0.5 for the second.

Going from GUUCCGUUGGCGUGAUGGUAACGCGUCUCUCUCCUAAGGAGAAGAUUGCAGGUUCGAGUCCCGUACGGGACG to GUUCCGUUGGCGUGAUGCUAACGCGUCUGCCUCCUAAGGAGAAGACUGCGGGUCCGAGUCCCGUACGGAACG, the yeast fitness falls from 0.704 to at most 0.5.

GUUCCGUUGGCGUGAUGGUAACGCGUCUGCCUCCUAGGGAGAAGACUGCGGGUUCGAGUCCCGUAGGGAACG and GUUCCGUUGGCGUGAUGGUAACGCGUGUCCCUCCUAAGGAGAAGACUGCGGGUUCGAGUCCUGUACGGAACG cannot be ordered by yeast fitness: at most 0.5 for the first, at most 0.5 for the second.
